Laboratory results from ChEMBL document CHEMBL1146219, “Synthesis and evaluation of novel radioiodinated benzamides for malignant melanoma” (J Med Chem, 2007).

Assays:
[1] = molecular target: Sigma non-opioid intracellular receptor 1 (Cavia porcellus, UniProt Q60492); test: Displacement of [3H](+)-pentazocine from sigma 1 receptor in guinea pig brain membrane; format: cell membranes
Summary of the method: (§1)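 Guinea pig brain membranes, incubated in duplicate for 2 h at 25 °C in Tris-HCl pH 8.0. Benzamide 10⁻¹⁰ to […] against 2 nM [³H]-(+)-pentazocine (σ₁) or 2 nM [³H]DTG plus 100 nM (+)-pentazocine (σ₂). Nonspecific binding defined with 1 µM haloperidol. GF/B filtration, bound activity by β-scintillation counting, giving IC50 then Ki. Full curves run only where 10⁻⁵ M inhibited >90%.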

[2] = Displacement of [3H]DTG from sigma 2 receptor in guinea pig brain membrane; format: cell membranes, Cavia porcellus; summary of the method: as §1
[3] = Lipophilicity, log P at pH 7.5; format: physicochemical; details: buffer
[4] = system: Lung; test: Biodistribution in lung of B16F0 tumor bearing C57BL/6J mouse at 0.37-0.74 MBq, iv after 6 hrs; format: ADME, organism-based; details: in vivo
Summary of the method: (§2)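 Female C57BL/6J mice (15-18 g) were given B16F0 cells subcutaneously in the left flank (0.1 mL of 3 × 10⁶ viable cells/mL in Ca²⁺/Mg²⁺-free PBS) at 6-7 weeks and used after ten days. [¹²³I]benzamide (0.37-0.74 MBq, 100 µL, saline) was injected via the tail vein. Groups of n = 5 were killed by CO₂ and cervical dislocation. Organs were weighed and γ-counted, and the carcass was counted too.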

[5] = Biodistribution in tumor of B16F0 tumor bearing C57BL/6J mouse at 0.37-0.74 MBq, iv after 1 hr in presence of haloperidol; format: ADME, organism-based, B16-F0; details: in vivo
Summary of the method: (§3)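 B16F0 tumor-bearing C57BL/6J mice, groups of n = 5, given haloperidol 1 mg/kg i.v. 5 min before the i.v. [¹²³I]tracer (0.37-0.74 MBq). Killed at 1 or 24 h. Tissues γ-counted as for biodistribution and compared with untreated controls by one-way ANOVA, significance p < 0.01.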

[6] = system: Liver; test: Biodistribution in liver of B16F0 tumor bearing C57BL/6J mouse at 0.37-0.74 MBq, iv after 6 hrs; format: ADME, organism-based; details: in vivo; summary of the method: as §2
[7] = system: Blood; test: Biodistribution in blood of B16F0 tumor bearing C57BL/6J mouse at 0.37-0.74 MBq, iv after 1 hr in presence of haloperidol; format: ADME, organism-based; details: in vivo
[8] = system: Lung; test: Biodistribution in lung of B16F0 tumor bearing C57BL/6J mouse at 0.37-0.74 MBq, iv after 1 hr; format: ADME, organism-based; details: in vivo; summary of the method: as §2
[9] = system: Kidney; test: Biodistribution in kidney of B16F0 tumor bearing C57BL/6J mouse at 0.37-0.74 MBq, iv after 24 hrs; format: ADME, organism-based; details: in vivo; summary of the method: as §2
[10] = Biodistribution in melanoma of B16F0 tumor bearing C57BL/6J mouse at 0.37-0.74 MBq, iv after 1 hr; format: ADME, organism-based, B16-F0; details: in vivo; summary of the method: as §2
[11] = system: Kidney; test: Biodistribution in kidney of B16F0 tumor bearing C57BL/6J mouse at 0.37-0.74 MBq, iv after 1 hr in presence of haloperidol; format: ADME, organism-based; details: in vivo
Summary of the method: (§4)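 Haloperidol blocking in B16F0-bearing C57BL/6J mice: 1 mg/kg haloperidol was given iv 5 min before the iv [¹²³I]benzamide (0.37-0.74 MBq). Groups of n = 5 were killed at 1 or 24 h. Tissues were weighed and γ-counted as in the biodistribution study and compared with untreated controls by one-way ANOVA, with p < 0.01 taken as significant.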

[12] = system: Brain; test: Biodistribution in brain of B16F0 tumor bearing C57BL/6J mouse at 0.37-0.74 MBq, iv after 24 hrs; format: ADME, organism-based; details: in vivo; summary of the method: as §2
[13] = system: Lung; test: Biodistribution in lung of B16F0 tumor bearing C57BL/6J mouse at 0.37-0.74 MBq, iv after 1 hr in presence of haloperidol; format: ADME, organism-based; details: in vivo; summary of the method: as §4
[14] = system: Kidney; test: Biodistribution in kidney of B16F0 tumor bearing C57BL/6J mouse at 0.37-0.74 MBq, iv after 1 hr; format: ADME, organism-based; details: in vivo; summary of the method: as §2
[15] = system: Blood; test: Biodistribution in blood of B16F0 tumor bearing C57BL/6J mouse at 0.37-0.74 MBq, iv after 1 hr; format: ADME, organism-based; details: in vivo; summary of the method: as §2
[16] = Biodistribution in melanoma of B16F0 tumor bearing C57BL/6J mouse at 0.37-0.74 MBq, iv after 24 hrs; format: ADME, organism-based, B16-F0; details: in vivo; summary of the method: as §2
[17] = system: Blood; test: Biodistribution in blood of B16F0 tumor bearing C57BL/6J mouse at 0.37-0.74 MBq, iv after 24 hrs; format: ADME, organism-based; details: in vivo; summary of the method: as §2
[18] = system: Lung; test: Biodistribution in lung of B16F0 tumor bearing C57BL/6J mouse at 0.37-0.74 MBq, iv after 24 hrs; format: ADME, organism-based; details: in vivo; summary of the method: as §2
[19] = system: Liver; test: Biodistribution in liver of B16F0 tumor bearing C57BL/6J mouse at 0.37-0.74 MBq, iv after 1 hr in presence of haloperidol; format: ADME, organism-based; details: in vivo; summary of the method: as §4
[20] = system: Blood; test: Biodistribution in blood of B16F0 tumor bearing C57BL/6J mouse at 0.37-0.74 MBq, iv after 6 hrs; format: ADME, organism-based; details: in vivo; summary of the method: as §2
[21] = Biodistribution in eye of B16F0 tumor bearing C57BL/6J mouse at 0.37-0.74 MBq, iv after 24 hrs in presence of haloperidol; format: ADME, organism-based; details: in vivo; summary of the method: as §4
[22] = system: Blood; test: Biodistribution in blood of B16F0 tumor bearing C57BL/6J mouse at 0.37-0.74 MBq, iv after 24 hrs in presence of haloperidol; format: ADME, organism-based; details: in vivo
[23] = system: Heart; test: Biodistribution in heart of B16F0 tumor bearing C57BL/6J mouse at 0.37-0.74 MBq, iv after 1 hr; format: ADME, organism-based; details: in vivo; summary of the method: as §2
[24] = system: Brain; test: Biodistribution in brain of B16F0 tumor bearing C57BL/6J mouse at 0.37-0.74 MBq, iv after 1 hr; format: ADME, organism-based; details: in vivo; summary of the method: as §2
[25] = system: Brain; test: Biodistribution in brain of B16F0 tumor bearing C57BL/6J mouse at 0.37-0.74 MBq, iv after 1 hr in presence of haloperidol; format: ADME, organism-based; details: in vivo
[26] = system: Kidney; test: Biodistribution in kidney of B16F0 tumor bearing C57BL/6J mouse at 0.37-0.74 MBq, iv after 6 hrs; format: ADME, organism-based; details: in vivo; summary of the method: as §2
[27] = system: Heart; test: Biodistribution in heart of B16F0 tumor bearing C57BL/6J mouse at 0.37-0.74 MBq, iv after 6 hrs; format: ADME, organism-based; details: in vivo; summary of the method: as §2
[28] = system: Heart; test: Biodistribution in heart of B16F0 tumor bearing C57BL/6J mouse at 0.37-0.74 MBq, iv after 24 hrs; format: ADME, organism-based; details: in vivo; summary of the method: as §2
[29] = system: Liver; test: Biodistribution in liver of B16F0 tumor bearing C57BL/6J mouse at 0.37-0.74 MBq, iv after 24 hrs; format: ADME, organism-based; details: in vivo; summary of the method: as §2
[30] = Biodistribution in melanoma of B16F0 tumor bearing C57BL/6J mouse at 0.37-0.74 MBq, iv after 6 hrs; format: ADME, organism-based, B16-F0; details: in vivo
Summary of the method: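 Female C57BL/6J mice (15-18 g) carrying s.c. B16F0 flank tumors (0.1 mL of 3 × 10⁶ viable cells per mL in Ca²⁺/Mg²⁺-free PBS, inoculated at 6-7 weeks, used 10 days later). [¹²³I]tracer 0.37-0.74 MBq in saline, 100 µL, tail-vein i.v. Groups of n = 5 killed at 1-72 h. Organs weighed and γ-counted, carcass activity also counted, values as %ID/g.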

[31] = system: Lung; test: Biodistribution in lung of B16F0 tumor bearing C57BL/6J mouse at 0.37-0.74 MBq, iv after 24 hrs in presence of haloperidol; format: ADME, organism-based; details: in vivo; summary of the method: as §4
[32] = system: Brain; test: Biodistribution in brain of B16F0 tumor bearing C57BL/6J mouse at 0.37-0.74 MBq, iv after 24 hrs in presence of haloperidol; format: ADME, organism-based; details: in vivo
[33] = Biodistribution in eye of B16F0 tumor bearing C57BL/6J mouse at 0.37-0.74 MBq, iv after 1 hr in presence of haloperidol; format: ADME, organism-based; details: in vivo; summary of the method: as §4
[34] = Biodistribution in tumor of B16F0 tumor bearing C57BL/6J mouse at 0.37-0.74 MBq, iv after 24 hrs in presence of haloperidol; format: ADME, organism-based, B16-F0; details: in vivo; summary of the method: as §3
[35] = system: Liver; test: Biodistribution in liver of B16F0 tumor bearing C57BL/6J mouse at 0.37-0.74 MBq, iv after 1 hr; format: ADME, organism-based; details: in vivo; summary of the method: as §2
[36] = system: Kidney; test: Biodistribution in kidney of B16F0 tumor bearing C57BL/6J mouse at 0.37-0.74 MBq, iv after 24 hrs in presence of haloperidol; format: ADME, organism-based; details: in vivo; summary of the method: as §4
[37] = system: Brain; test: Biodistribution in brain of B16F0 tumor bearing C57BL/6J mouse at 0.37-0.74 MBq, iv after 6 hrs; format: ADME, organism-based; details: in vivo; summary of the method: as §2
[38] = system: Liver; test: Biodistribution in liver of B16F0 tumor bearing C57BL/6J mouse at 0.37-0.74 MBq, iv after 24 hrs in presence of haloperidol; format: ADME, organism-based; details: in vivo; summary of the method: as §4

Chain of Sigma non-opioid intracellular receptor 1 (Q60492 whole entry): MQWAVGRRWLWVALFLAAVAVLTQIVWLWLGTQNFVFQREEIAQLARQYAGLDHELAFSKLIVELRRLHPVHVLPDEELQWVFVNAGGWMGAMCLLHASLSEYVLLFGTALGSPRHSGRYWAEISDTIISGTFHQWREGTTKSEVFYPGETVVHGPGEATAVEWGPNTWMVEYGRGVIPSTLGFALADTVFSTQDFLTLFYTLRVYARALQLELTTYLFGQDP

CCN(CC)CCNC(=O)c1cc(I)c(NC(C)=O)cc1OC
Ki [1]: 1.65 µM
Ki [2]: > 100 µM
logD [3]: 1.54

COc1cc(NC(C)=O)c(I)cc1C(=O)NCCCCN(C)C(C)C
Ki [1]: 5.2 µM
Ki [2]: 5.4 µM
logD [3]: 0.75

O=C(NC1CCN(CCF)CC1)c1ccc(I)cc1
Drug uptake [4]: 6.4 % ID/g
Drug uptake [5]: 10.5 % ID/g
Drug uptake [6]: 3.8 % ID/g
Drug uptake [7]: 1.46 % ID/g
Drug uptake [8]: 10.8 % ID/g
Drug uptake [9]: 0.22 % ID/g
Drug uptake [10]: 10.9 % ID/g
Drug uptake [11]: 7.3 % ID/g
Drug uptake [12]: 0.09 % ID/g
Drug uptake [13]: 9.7 % ID/g
Drug uptake [14]: 8.7 % ID/g
Drug uptake [15]: 1 % ID/g
Drug uptake [16]: 5.5 % ID/g
Drug uptake [17]: 0.04 % ID/g
Drug uptake [18]: 0.33 % ID/g
Drug uptake [19]: 10.1 % ID/g
Drug uptake [20]: 0.34 % ID/g
Drug uptake [21]: 24.6 % ID/g
Drug uptake [22]: 0.03 % ID/g
Drug uptake [23]: 3 % ID/g
Drug uptake [24]: 3.1 % ID/g
Drug uptake [25]: 1.61 % ID/g
Drug uptake [26]: 3.4 % ID/g
Drug uptake [27]: 0.93 % ID/g
Drug uptake [28]: 0.09 % ID/g
Drug uptake [29]: 0.29 % ID/g
Drug uptake [30]: 12.5 % ID/g
Drug uptake [31]: 0.14 % ID/g
Drug uptake [32]: 0.06 % ID/g
Drug uptake [33]: 34.8 % ID/g
Drug uptake [34]: 3.3 % ID/g
Drug uptake [35]: 19.2 % ID/g
Drug uptake [36]: 0.1 % ID/g
Drug uptake [37]: 0.48 % ID/g
Drug uptake [38]: 0.12 % ID/g
